ChEMBL document CHEMBL2375299, “Synthesis and structure-activity relationships of carboxylic acid derivatives of pyridoxal as P2X receptor antagonists” (Bioorg Med Chem, 2013)
The source made the active and inactive calls. No cut-off for these calls is given here.

Key:
[1] = biological target: T1, P2X purinoceptor 7 (Homo sapiens) (UniProt Q99572); experiment: Antagonist activity at human P2X7 receptor expressed in HEK293 cells assessed as inhibition of BzATP-induced ethidium bromide uptake at 10 uM after 120 mins by fluorimetric analysis; format: cell-based
T1 sequence (whole entry): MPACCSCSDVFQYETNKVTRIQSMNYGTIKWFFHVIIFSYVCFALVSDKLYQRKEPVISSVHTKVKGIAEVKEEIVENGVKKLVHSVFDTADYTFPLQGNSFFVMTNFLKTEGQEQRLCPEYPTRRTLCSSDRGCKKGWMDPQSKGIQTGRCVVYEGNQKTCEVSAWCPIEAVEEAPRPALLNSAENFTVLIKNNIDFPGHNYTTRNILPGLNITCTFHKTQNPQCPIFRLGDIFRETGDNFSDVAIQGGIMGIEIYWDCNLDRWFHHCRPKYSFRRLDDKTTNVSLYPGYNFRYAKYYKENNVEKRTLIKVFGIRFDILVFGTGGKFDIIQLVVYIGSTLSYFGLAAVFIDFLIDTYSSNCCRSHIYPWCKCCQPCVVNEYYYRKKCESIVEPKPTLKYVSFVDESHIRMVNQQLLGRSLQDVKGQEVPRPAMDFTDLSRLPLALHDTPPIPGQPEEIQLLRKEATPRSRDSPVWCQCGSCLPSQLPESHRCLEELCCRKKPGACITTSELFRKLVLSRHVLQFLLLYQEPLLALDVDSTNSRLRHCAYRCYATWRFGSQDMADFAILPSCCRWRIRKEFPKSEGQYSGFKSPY
In short: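 HEK293 cells stably expressing hP2X7 were grown in DMEM with 10% FBS, trypsinized and resuspended at 2.5×10^6 cells/mL in HEPES/N-methyl-D-glucamine/KCl/glucose/0.5 mM CaCl2 buffer, pH 7.4, with 100 μM ethidium bromide. Cells were added at 2×10^5 per well to BzATP. After 120 min at 37 °C, ethidium fluorescence was read at ex 530 / em 590 nm.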

[2] = biological target: T2, P2X purinoceptor 3 (Homo sapiens) (UniProt P56373); experiment: Antagonist activity at human recombinant P2X3 receptor expressed in Xenopus oocytes assessed as inhibition of ATP-induced ion current at 100 nM incubated for 20 mins prior to ATP-induction by two-electrode voltage clamp assay; format: cell-based; settings: Oocyte
T2 sequence (whole entry): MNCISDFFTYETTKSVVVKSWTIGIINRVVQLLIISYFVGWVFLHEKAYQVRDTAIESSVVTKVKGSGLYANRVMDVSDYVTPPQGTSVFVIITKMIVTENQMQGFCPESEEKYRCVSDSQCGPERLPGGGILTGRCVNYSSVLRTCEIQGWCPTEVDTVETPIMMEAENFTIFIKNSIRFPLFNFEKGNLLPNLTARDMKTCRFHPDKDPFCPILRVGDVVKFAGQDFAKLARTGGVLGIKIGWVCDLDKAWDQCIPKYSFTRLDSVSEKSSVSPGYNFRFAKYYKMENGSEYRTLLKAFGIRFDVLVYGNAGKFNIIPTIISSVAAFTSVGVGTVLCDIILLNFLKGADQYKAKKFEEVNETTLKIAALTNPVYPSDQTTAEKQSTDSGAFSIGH
In short: (§1)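 Defolliculated Xenopus oocytes were injected with mouse P2X1 or human P2X3 cRNA (40 nL, 1 μg/mL), held 24 h at 18 °C in Barth's solution, then stored at 4 °C for up to 12 days. Two-electrode voltage clamp was run at Vh −70 mV with superfusion of Ringer's solution (pH 7.5, 18 °C). Compound was applied 20 min before 2 μM ATP (60–120 s), followed by 20 min washout. Mean ± SEM, n = 4 oocyte batches.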

[3] = biological target: T3, P2X purinoceptor 1 (Mus musculus) (UniProt P51576); experiment: Antagonist activity at mouse recombinant P2X1 receptor expressed in Xenopus oocytes assessed as inhibition of ATP-induced ion current at 100 nM incubated for 20 mins prior to ATP-induction by two-electrode voltage clamp assay; format: cell-based; settings: Oocyte; in short: as §1
T3 sequence (whole entry): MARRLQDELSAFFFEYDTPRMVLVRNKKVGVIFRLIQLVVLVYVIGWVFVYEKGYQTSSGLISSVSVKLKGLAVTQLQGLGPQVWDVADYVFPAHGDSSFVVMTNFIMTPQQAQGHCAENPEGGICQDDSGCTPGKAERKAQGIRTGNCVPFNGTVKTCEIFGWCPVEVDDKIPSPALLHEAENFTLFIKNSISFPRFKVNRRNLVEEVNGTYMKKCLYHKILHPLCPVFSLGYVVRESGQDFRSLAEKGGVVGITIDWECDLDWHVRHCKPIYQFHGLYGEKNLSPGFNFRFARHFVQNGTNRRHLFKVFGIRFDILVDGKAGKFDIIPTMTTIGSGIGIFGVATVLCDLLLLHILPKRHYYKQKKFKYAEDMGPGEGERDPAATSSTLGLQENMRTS

[4] = Selectivity ratio of IC50 for mouse recombinant P2X1 receptor to IC50 for human recombinant P2X3 receptor
[5] = biological target: T4, P2X purinoceptor 3 (Homo sapiens, UniProt P56373); experiment: Antagonist activity at human recombinant P2X3 receptor expressed in Xenopus oocytes assessed as inhibition of ATP-induced ion current incubated for 20 mins prior to ATP-induction by two-electrode voltage clamp assay; format: cell-based, Oocyte; in short: as §1
T4 sequence (P56373 whole entry): T2 sequence (whole entry)

[6] = biological target: T5, P2X purinoceptor 1 (Mus musculus, UniProt P51576); experiment: (§2) Antagonist activity at mouse recombinant P2X1 receptor expressed in Xenopus oocytes assessed as inhibition of ATP-induced ion current incubated for 20 mins prior to ATP-induction by two-electrode voltage clamp assay; format: cell-based, Oocyte; in short: as §1
T5 sequence (P51576 whole entry): T3 sequence (whole entry)

[7] = biological target: T6, P2X purinoceptor 1 (Homo sapiens, UniProt P51575); experiment: Antagonist activity at P2X1 receptor (unknown origin)
T6 sequence (P51575 whole entry): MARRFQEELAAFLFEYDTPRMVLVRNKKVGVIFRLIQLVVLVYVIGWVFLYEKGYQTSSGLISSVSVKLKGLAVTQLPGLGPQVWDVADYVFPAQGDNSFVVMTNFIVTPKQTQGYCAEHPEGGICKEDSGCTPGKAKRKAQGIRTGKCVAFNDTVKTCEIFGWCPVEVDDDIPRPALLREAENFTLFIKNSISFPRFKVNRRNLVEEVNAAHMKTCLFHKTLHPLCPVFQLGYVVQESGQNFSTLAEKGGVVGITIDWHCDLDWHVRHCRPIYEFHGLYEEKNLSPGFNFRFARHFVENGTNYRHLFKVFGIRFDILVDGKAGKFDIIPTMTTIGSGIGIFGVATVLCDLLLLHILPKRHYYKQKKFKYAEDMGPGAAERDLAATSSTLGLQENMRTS

[8] = biological target: T2, P2X purinoceptor 3 (Homo sapiens); experiment: Antagonist activity at human recombinant P2X3 receptor expressed in Xenopus oocytes assessed as inhibition of ATP-induced ion current at 10 uM incubated for 20 mins prior to ATP-induction by two-electrode voltage clamp assay; format: cell-based; settings: Oocyte; in short: as §1
[9] = biological target: T3, P2X purinoceptor 1 (Mus musculus); experiment: Antagonist activity at mouse recombinant P2X1 receptor expressed in Xenopus oocytes assessed as inhibition of ATP-induced ion current at 10 uM incubated for 20 mins prior to ATP-induction by two-electrode voltage clamp assay; format: cell-based; settings: Oocyte; in short: as §1
[10] = biological target: T7, P2X purinoceptor 7 (Homo sapiens, UniProt Q99572); experiment: Antagonist activity at P2X7 receptor (unknown origin)
T7 sequence (Q99572 whole entry): T1 sequence (whole entry)

[11] = biological target: T3, P2X purinoceptor 1 (Mus musculus); experiment: Antagonist activity at mouse recombinant P2X1 receptor expressed in Xenopus oocytes assessed as inhibition of ATP-induced ion current incubated for 20 mins prior to ATP-induction measured after compound washout by two-electrode voltage clamp assay; format: cell-based; settings: Oocyte
In short: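 Oocytes expressing mP2X1 were superfused with compound for 20 min before 2 μM ATP. Reversibility was checked by recording the ATP current after washout (20 min wash between ATP applications). Recordings used two-electrode voltage clamp at −70 mV in Ringer's solution, pH 7.5, 18 °C.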

[12] = biological target: T3, P2X purinoceptor 1 (Mus musculus); experiment: as §2; format: cell-based; settings: Oocyte; in short: as §1

SMILES	inhibition [1] [%]	inhibition [2] [%]	inhibition [3] [%]	inhibition [8]	inhibition [9]	further results
Cc1nc(/N=N/c2ccc(S(=O)(=O)O)cc2)c(CCC(=O)O)c(C(=O)O)c1O	< 50	37.6	57.6	–	–	–
Cc1nc(/N=N/c2cc(S(=O)(=O)O)ccc2S(=O)(=O)O)c(COP(=O)(O)O)c(C=O)c1O [ISOPPADS]	–	–	–	–	–	Ratio IC50 [4]: 0.3; IC50 [5]: 0.0962 µM; IC50 [6]: 0.0307 µM
Cc1nc(/N=N/c2ccc(C(=O)O)cc2)c(CCC(=O)O)c(C(=O)O)c1O	< 50	25.7	51.7	–	–	–
Cc1ncc(COP(=O)(O)O)c(C=O)c1O [PYRIDOXAL PHOSPHATE ANHYDROUS]	–	–	–	20.1%	13.2%	IC50 [7]: 10 µM
Cc1nc(/N=N/c2cc(S(=O)(=O)O)c3cc([N+](=O)[O-])cc(S(=O)(=O)O)c3c2)c(COP(=O)(O)O)c(C=O)c1O	–	–	–	–	–	IC50 [10]: 0.6 µM
Cc1ncc(CCC(=O)O)c(C(=O)O)c1O	–	–	–	15.2%	14.8%	–
Cc1nc(/N=N/c2ccc(S(=O)(=O)O)cc2)c(CCC(=O)O)c(C=O)c1O	< 50	46.5	41.8	–	–	–
Cc1nc(/N=N/c2ccc(C(=O)O)cc2)c(CCC(=O)O)c(C=O)c1O	< 50	56.3	48.5	–	–	Ratio IC50 [4]: 1.6
Cc1ncc(CN(CCC(=O)O)Cc2ccccc2)c(C=O)c1O	–	–	–	inactive	inactive	–
Cc1ncc(/C=C/C(=O)O)c(C=O)c1O	–	–	–	9.3%	7.4%	–
Cc1ncc(/C=C/C(=O)O)c(C(=O)O)c1O	–	–	–	inactive	inactive	–
Cc1ncc(CN(CCC(=O)O)Cc2ccccc2)c(C(=O)O)c1O	–	–	–	inactive	inactive	–
Cc1nc(/N=N/c2cc(S(=O)(=O)O)ccc2S(=O)(=O)O)c(CCC(=O)O)c(C(=O)O)c1O	< 50	45.7	60.2	–	–	–
Cc1ncc(CCC(=O)O)c(C=O)c1O	–	–	–	22.3%	19.5%	–
Cc1nc(/N=N/c2cc(S(=O)(=O)O)ccc2S(=O)(=O)O)c(CCC(=O)O)c(C=O)c1O	< 50	40.1	58.6	–	–	Ratio IC50 [4]: 0.7; inhibition [11]: inactive; inhibition [12]: Dose-dependent effect
Cc1nc(/N=N/c2ccc(C(=O)O)cc2)c(COP(=O)(O)O)c(C=O)c1O	–	–	–	–	–	IC50 [10]: 0.6 µM
